Tests used:
Mus musculus = assay: Inhibition of 5'-UGCUGUUCUG-X-GUCUUGUCGU-5'-induced IL6 production in C57BL/6 mouse treated 72 hrs before induction at 10 mg/kg, sc; assay type: functional; conditions: C57BL/6, sc, route subcutaneous
Summary of the method: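 Female C57BL/6 mice, 6-8 weeks, n = 3, given antagonist 10 mg/kg sc in the right flank. After 72 h, agonist given sc in the left flank: TLR7/8 RNA agonist at 50 mg/kg or TLR9 agonist at 0.25 mg/kg. Serum collected 2 h after agonist by retro-orbital bleeding; cytokines/chemokines by mouse 20-plex Luminex bead assay.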

[1] = target: T1, Toll-like receptor 9 (Mus musculus) (UniProt Q9EQU3); assay: Antagonist activity in mouse J774 cells assessed as inhibition of 5'-UGCUGUUCUG-X-GUCUUGUCGU-5'-induced NF-kappaB activation
T1 sequence (whole entry): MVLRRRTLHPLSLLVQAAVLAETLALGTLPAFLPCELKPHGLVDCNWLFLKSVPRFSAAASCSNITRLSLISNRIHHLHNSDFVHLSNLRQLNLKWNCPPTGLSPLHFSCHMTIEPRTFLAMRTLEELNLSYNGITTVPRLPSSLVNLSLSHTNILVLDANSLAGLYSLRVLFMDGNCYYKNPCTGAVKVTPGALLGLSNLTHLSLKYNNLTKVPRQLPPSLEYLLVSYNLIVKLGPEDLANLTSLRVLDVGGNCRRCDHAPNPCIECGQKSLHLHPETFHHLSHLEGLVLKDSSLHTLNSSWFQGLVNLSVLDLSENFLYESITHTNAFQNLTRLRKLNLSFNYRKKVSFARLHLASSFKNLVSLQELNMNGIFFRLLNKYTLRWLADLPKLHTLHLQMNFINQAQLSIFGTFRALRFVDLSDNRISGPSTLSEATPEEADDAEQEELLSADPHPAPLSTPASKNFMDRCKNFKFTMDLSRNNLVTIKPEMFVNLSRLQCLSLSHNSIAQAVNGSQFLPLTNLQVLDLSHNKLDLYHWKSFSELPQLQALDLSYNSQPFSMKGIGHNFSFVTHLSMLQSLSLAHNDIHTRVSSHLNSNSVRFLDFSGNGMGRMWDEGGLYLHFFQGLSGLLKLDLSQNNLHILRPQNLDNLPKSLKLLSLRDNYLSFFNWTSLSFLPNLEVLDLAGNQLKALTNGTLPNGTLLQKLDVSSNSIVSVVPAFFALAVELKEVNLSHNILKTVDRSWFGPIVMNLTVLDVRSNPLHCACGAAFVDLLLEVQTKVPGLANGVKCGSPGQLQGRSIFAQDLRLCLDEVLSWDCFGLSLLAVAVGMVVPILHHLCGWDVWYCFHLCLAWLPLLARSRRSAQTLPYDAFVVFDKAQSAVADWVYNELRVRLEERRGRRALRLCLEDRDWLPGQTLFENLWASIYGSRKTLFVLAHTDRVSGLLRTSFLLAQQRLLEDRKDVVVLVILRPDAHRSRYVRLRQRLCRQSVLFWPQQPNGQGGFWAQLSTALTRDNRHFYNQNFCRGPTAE

Activity [1]: Dose-dependent effect
Compound: CO[C@@H]1[C@H](OP(=O)(S)OC[C@H]2O[C@@H](n3ccc(N)nc3=O)C[C@@H]2OP(=O)(S)OC[C@H]2O[C@@H](n3ccc4c(=O)[nH]c(N)nc43)C[C@@H]2OP(=O)(S)OC[C@H]2O[C@@H](n3cc(C)c(=O)[nH]c3=O)C[C@@H]2OP(=O)(S)OC[C@H]2O[C@@H](n3cc(C)c(=O)[nH]c3=O)C[C@@H]2OP(=O)(S)OC[C@H]2O[C@@H](n3ccc(N)nc3=O)C[C@@H]2OP(=O)(S)OC[C@H]2O[C@@H](n3cc(C)c(=O)[nH]c3=O)C[C@@H]2OP(=O)(S)OC[C@H]2O[C@@H](n3ccc(N)nc3=O)C[C@@H]2OP(=O)(S)OC[C@H]2O[C@@H](n3cc(C)c(=O)[nH]c3=O)C[C@@H]2OP(=O)(S)OC[C@H]2O[C@@H](n3cnc4c(=O)[nH]c(N)nc43)C[C@@H]2OP(=O)(S)OC[C@H]2O[C@@H](n3cc(C)c(=O)[nH]c3=O)C[C@@H]2O)[C@@H](COP(=O)(S)O[C@H]2[C@@H](OC)[C@H](n3cnc4c(=O)[nH]c(N)nc43)O[C@@H]2COP(=O)(S)O[C@H]2C[C@H](n3cc(C)c(=O)[nH]c3=O)O[C@@H]2COP(=O)(S)O[C@H]2C[C@H](n3ccc(N)nc3=O)O[C@@H]2COP(=O)(S)O[C@H]2C[C@H](n3cc(C)c(=O)[nH]c3=O)O[C@@H]2COP(=O)(S)O[C@H]2C[C@H](n3cnc4c(N)ncnc43)O[C@@H]2COP(=O)(S)O[C@H]2C[C@H](n3cc(C)c(=O)[nH]c3=O)O[C@@H]2COP(=O)(S)O[C@@H]2C[C@@H](n3ccc(N)nc3=O)O[C@H]2CO)O[C@H]1n1cnc2c(N)ncnc21 (some centres not stated)
inhibition in vivo at 10 mg/kg (Mus musculus): ≥ 50%

— ChEMBL document CHEMBL1140884, “Oligodeoxyribonucleotide-based antagonists for Toll-like receptors 7 and 9” (2009)
